ChEMBL document CHEMBL3112527, “Quinoline-pyrimidine hybrids: synthesis, antiplasmodial activity, SAR, and mode of action studies” (J Med Chem, 2014)
≈ marks a conversion by molar mass, not a printed value. Calls of active or inactive are those of the source. No cut-off for these calls is given here.

Columns and labels:
[1] = test system: Felid alphaherpesvirus 1; experiment: Antiviral activity against Feline herpesvirus infected in cat CRFK cells assessed as inhibition of virus-induced cytopathicity; assay type: functional, organism-based
In short: (§1)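 Confluent monolayers (HEL, Vero, HeLa or CrFK, as applicable) were inoculated with 100 CCID50 of virus, with 1 CCID50 being the dose that infects 50% of cultures. Infection ran in the presence of varying compound concentrations. Inhibition of virus-induced cytopathicity was scored against infected cultures left untreated.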

[2] = Selectivity index, ratio of CC50 for cat CRFK cells to IC50 for chloroquine-resistant asexual erythrocytic stage of Plasmodium falciparum Dd2; assay type: functional
In short: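 Ratio of CRFK CC50 (μM) to Dd2 IC50 […]. CC50 is the 50% cytotoxic concentration in feline kidney CRFK cells, measured as cell viability by colorimetric formazan-based MTS assay. Dd2 IC50 is from the parasite LDH growth-inhibition assay.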

[3] = test system: Human betaherpesvirus 5; experiment: Antiviral activity against Cytomegalovirus Davis infected in HEL cells assessed as inhibition of virus-induced cytopathicity; assay type: functional, organism-based
[4] = test system: Human alphaherpesvirus 2; experiment: Antiviral activity against HSV-2 G infected in HEL cells assessed as inhibition of virus-induced cytopathicity; assay type: functional, organism-based; conditions: strain G; in short: as §1
[5] = test system: Plasmodium falciparum; experiment: Antiplasmodial activity against chloroquine-resistant asexual erythrocytic stage of Plasmodium falciparum Dd2 assessed as parasite growth inhibition by lactate dehydrogenase assay; assay type: functional, organism-based
In short: (§2)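 Parasite lactate dehydrogenase assay (modified Makler method). Samples held as 20 mg/mL stocks in DMSO, diluted on test day. Full dose-response: starting at 10 μg/mL, 2-fold serial dilution in complete medium over 10 concentrations down to 0.02 μg/mL. Chloroquine, artesunate and MMV390048 served as references. IC50 from nonlinear dose-response curve fitting; mean of three independent experiments.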

[6] = test system: Mammalian orthoreovirus 1; experiment: Antiviral activity against Reovirus 1 infected in African green monkey Vero cells assessed as inhibition of virus-induced cytopathicity; assay type: functional, organism-based; in short: as §1
[7] = test system: Feline coronavirus; experiment: Antiviral activity against Feline coronavirus infected in cat CRFK cells assessed as inhibition of virus-induced cytopathicity; assay type: functional, organism-based; in short: as §1
[8] = test system: Human alphaherpesvirus 1; experiment: Antiviral activity against thymidine kinase-negative acyclovir-resistant HSV-1 KOS infected in HEL cells assessed as inhibition of virus-induced cytopathicity; assay type: functional, organism-based
In short: (§3)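 Confluent monolayers in 96-well plates were inoculated with 100 CCID50 of virus in the presence of varying concentrations of compound. Read-out was inhibition of virus-induced cytopathicity, compared with untreated infected cultures. Cytotoxicity was judged microscopically or by MTT viability staining.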

[9] = test system: Plasmodium falciparum; experiment: Antiplasmodial activity against chloroquine-sensitive asexual erythrocytic stage of Plasmodium falciparum D10 assessed as parasite growth inhibition by lactate dehydrogenase assay; assay type: functional, organism-based; in short: as §2
[10] = test system: Coxsackievirus B4; experiment: Antiviral activity against Coxsackievirus B4 infected in human HeLa cells assessed as inhibition of virus-induced cytopathicity; assay type: functional, organism-based; in short: as §1
[11] = test system: Vesicular stomatitis virus; experiment: Antiviral activity against Vesicular stomatitis virus infected in human HeLa cells assessed as inhibition of virus-induced cytopathicity; assay type: functional, organism-based; in short: as §3
[12] = test system: Human betaherpesvirus 5; experiment: Antiviral activity against Cytomegalovirus AD169 infected in HEL cells assessed as inhibition of virus-induced cytopathicity; assay type: functional, organism-based
[13] = test system: Vesicular stomatitis virus; experiment: Antiviral activity against Vesicular stomatitis virus infected in HEL cells assessed as inhibition of virus-induced cytopathicity; assay type: functional, organism-based; in short: as §3
[14] = test system: Coxsackievirus B4; experiment: Antiviral activity against Coxsackievirus B4 infected in African green monkey Vero cells assessed as inhibition of virus-induced cytopathicity; assay type: functional, organism-based; in short: as §1
[15] = test system: Influenza A virus H3N2; experiment: Antiviral activity against Influenza A virus H3N2 infected in MDCK cells assessed as inhibition of virus-induced cytopathicity; assay type: functional, organism-based; in short: as §3
[16] = test system: Human alphaherpesvirus 1; experiment: Antiviral activity against HSV-1 KOS infected in HEL cells assessed as inhibition of virus-induced cytopathicity; assay type: functional, organism-based; in short: as §1
[17] = n-octanol-PBS buffer distribution coefficient, log D of the compound at pH 7.4 after 24 hrs by HPLC analysis; assay type: physicochemical
[18] = Solubility of the compound in octanol at pH 7.4 by HPLC analysis; assay type: physicochemical
[19] = Aqueous solubility of the compound in PBS buffer at pH 7.4 after 24 hrs by HPLC analysis; assay type: physicochemical; conditions: pH 7.4, 24 h
[20] = test system: Human respirovirus 3; experiment: Antiviral activity against parainfluenza virus 3 infected in African green monkey Vero cells assessed as inhibition of virus-induced cytopathicity; assay type: functional, organism-based; in short: as §1
[21] = test system: Influenza A virus; experiment: Antiviral activity against influenza A virus H1N1 infected in MDCK cells assessed as inhibition of virus-induced cytopathicity; assay type: functional, organism-based; in short: as §3
[22] = test system: Sindbis virus; experiment: Antiviral activity against Sindbis virus infected in African green monkey Vero cells assessed as inhibition of virus-induced cytopathicity; assay type: functional, organism-based
[23] = test system: Respiratory syncytial virus; experiment: Antiviral activity against Respiratory syncytial virus infected in human HeLa cells assessed as inhibition of virus-induced cytopathicity; assay type: functional, organism-based; in short: as §1
[24] = Cytotoxicity against cat CRFK cells assessed as cell viability by MTS assay; assay type: cell-based, Felis catus
In short: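 CRFK cells were exposed to varying sample concentrations. Cell viability was measured with the colorimetric formazan-based MTS assay, and the 50% cytotoxic concentration (CC50) was derived from it.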

[25] = test system: Vaccinia virus; experiment: Antiviral activity against Vaccinia virus infected in HEL cells assessed as inhibition of virus-induced cytopathicity; assay type: functional, organism-based; conditions: Orthopoxvirus vaccinia; in short: as §3
[26] = test system: Punta Toro virus; experiment: Antiviral activity against Punta Toro virus infected in African green monkey Vero cells assessed as inhibition of virus-induced cytopathicity; assay type: functional, organism-based; in short: as §1
[27] = Cytotoxicity against human HeLa cells assessed as alteration of cell morphology by microscopic analysis; assay type: cell-based; conditions: read-out: MIC
In short: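 Cells (Vero, HEL, MDCK or HeLa) were exposed to a range of sample concentrations. The value reported is the concentration required to cause a microscopically detectable alteration of normal cell morphology.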

[28] = test system: Human alphaherpesvirus 3; experiment: Antiviral activity against Varicella-zoster virus infected in HEL cells assessed as inhibition of virus-induced cytopathicity; assay type: functional, organism-based

Row | Structure (SMILES) | inhibition [1] | Ratio CC50/IC50 [2] | inhibition [3] | inhibition [4] | IC50 [5] [nM] | inhibition [6] | inhibition [7] | inhibition [8] | IC50 [9] [nM] | inhibition [10] | inhibition [11] | inhibition [12] | inhibition [13] | inhibition [14] | inhibition [15] | inhibition [16] | logD at 24 h [17] | solubility [18] [µM] | solubility [19] [µM] | inhibition [20] | further results
1 | Clc1ccc2c(NCCCCNc3nccc(Cl)n3)ccnc2c1 | inactive | >518 | inactive | inactive | 193 | inactive | inactive | inactive | 179 | inactive | inactive | inactive | inactive | inactive | inactive | inactive | 0.742 | 3.86 (≈ 1.4 µg/mL) | 0.7 (≈ 0.254 µg/mL) | inactive | inhibition [21]: inactive; inhibition [22]: inactive; inhibition [23]: inactive; CC50 [24]: > 100000 nM; inhibition [25]: inactive; inhibition [26]: inactive; MCC [27]: 100 µM; inhibition [28]: inactive
2 | Clc1ccc2c(NCCCNc3ccnc(N4CCOCC4)n3)ccnc2c1 | inactive | >247 | inactive | inactive | 404 | inactive | inactive | inactive | 70 | inactive | inactive | inactive | inactive | inactive | inactive | inactive | 0.363 | 1.27 (≈ 0.507 µg/mL) | 0.55 (≈ 0.219 µg/mL) | inactive | inhibition [21]: inactive; inhibition [22]: inactive; inhibition [23]: inactive; CC50 [24]: > 100000 nM; inhibition [25]: inactive; inhibition [26]: inactive; MCC [27]: 100 µM; inhibition [28]: inactive
